HKDC1 inhibitor: HKDC1 (human) hexokinase inhibition | Q2TB90 | recombinant HKDC1, G6PDH/diaphorase resazurin coupled fluorescence | inhibition, % at 20 µM | actives 0.16% (n = 340,000) | AID 493160;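 active = inhibition above about 35% when tested at 20 µM, limit read from the data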
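Test system: HK5 enzyme. Quantity: 5 µg/mL HK5 final. Reagent: glucose and ATP substrates. Schedule: 90 min reaction incubation at room temperature, dark. Technique: resazurin-to-resorufin fluorescence via G6PDH and diaphorase coupling, 525/613 nm. Control set: DMSO wells with and without enzyme mix.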
APOBEC3A inh: human APOBEC3A DNA deaminase inhibition; AID 493011; actives 0.41% (n = 330,000); P31941; inhibition, % at 20 µM; recombinant A3A, FAM/TAMRA ssDNA deamination fluorescence;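 active = at least 40% inhibition at 20 µM here, with at most 30% in a related deaminase screen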
UBC9 SUMO inh: blocks human SUMOylation mediated by UBC9 | inhibition, % at 35 µM | HTRF SUMOylation assay, SAE1/SAE2 + UBC9, in vitro | actives 0.36% (n = 290,000); in the data active = inhibition above about 50%, passing the limit was not always enough
M18AAP inhibitor: blocks P. falciparum M18 aspartyl aminopeptidase; recombinant PfM18AAP, H-Glu-NHMec fluorogenic cleavage; inhibition, % at 7.35 µM; actives 1.2% (n = 290,000); AID 1822;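 active = inhibition above the campaign mean inhibition over all tested compounds plus 3 SD, cut at about 28% in these data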
PfGluPho inh: PfG6PD (Plasmodium falciparum) enzyme inhibition; actives 0.78% (n = 350,000); PfGluPho enzyme, NADPH resazurin-diaphorase fluorescence; inhibition, % at 20 µM;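 active = inhibition reaching at least a set limit at 20 µM in the primary screen, cut at about 59% in these data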
APOBEC3G inh: APOBEC3G (human) deaminase inhibition. inhibition, % at 20 µM. actives 0.28% (n = 330,000). recombinant A3G, ssDNA deamination FAM/TAMRA fluorescence. Q9HC16;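 active = inhibition of at least 40% at 20 µM, with no more than 30% in the related APOBEC3A deaminase screen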
A3A conf: APOBEC3A (human) deaminase inhibition, confirmed; recombinant A3A, ssDNA deaminase UDG fluorescence assay; actives 63% (n = 1,400); inhibition, % at 20 µM; shares compounds with APOBEC3A inh;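 active = inhibition reaching a set limit, 80% of the first screen's cutoff, at 20 µM in any replicate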
UDG ctr A3A: inhibits UDG, flagging false APOBEC3A inhibitors | shares compounds with APOBEC3A inh | UDG counterscreen, FAM/TAMRA uracil oligo fluorescence | inhibition, % at 20 µM | 1,000 tested, under 10 active | AID 504714; call rule not given here
Of the large screens only hits and unclear results are named; the others gave an inactive call (follow-up assays come after a bar, where shown). Hits are enriched below; roughly 2.4% of the tested compounds scored in any of these assays.

COc1ccc(S(=O)(=O)N(CCc2ccccc2)CC(=O)NC(C)C)cc1	APOBEC3A inh 49.5 | A3A conf 47.6 | UDG ctr A3A inactive
CC1(OC(=O)CCc2ccccc2)C(=O)C=C2C=C(c3ccc(C#N)cc3)N(CC3CC3)C=C2C1=O (stereo unspecified)	none (no result: M18AAP inhibitor)
CCN(CC)S(=O)(=O)c1cccc(-c2csc(C)n2)c1	none
CN1CCN(S(=O)(=O)c2cccc(C(=O)Nc3cc(C(F)(F)F)ccc3N3CCCCC3)c2)CC1	APOBEC3A inh 44 (no result: UBC9 SUMO inh, M18AAP inhibitor) | A3A conf inactive
OCCNC(=S)Nc1cccc(Cl)c1Cl	none
OCCC1CN(Cc2cccnc2)CCN1CCc1ccccc1 (stereo unspecified)	none
O=C(/C=C/c1ccc(Br)cc1)NC(=O)c1ccccc1O	none
CCn1cc(CN(C)S(=O)(=O)c2cccc([N+](=O)[O-])c2)cn1	none
c1csc(CNCCN2CCOCC2)c1	none
CSc1nc(-c2ccc(Cl)cc2)nn1C(=O)c1ccco1	none
CC1(C)Oc2ccc3ccc(=O)oc3c2C(/C=N/O)=C1Cl	APOBEC3A inh 67 | A3A conf 54 | UDG ctr A3A inactive
CCOC(=O)c1c(C)[nH]c2cc(Br)c(O)cc12	none
CCN1CCN(c2ccc(S(=O)(=O)N3CCCCC3)cc2NC(=O)c2ccc(C)o2)CC1	APOBEC3A inh 63 (no result: UBC9 SUMO inh, M18AAP inhibitor) | A3A conf 71 | UDG ctr A3A inactive
O=C(Cn1c2[n+](c3ccc(C(F)(F)F)cc31)CCCCC2)Nc1ccccc1	APOBEC3A inh 60 | A3A conf 62 | UDG ctr A3A inactive
Nc1cc(=O)[nH]c(SCC(=O)NC2CCCc3ccccc32)n1 (stereo unspecified)	none
Cc1cc(-c2ccccc2)nc2c(Br)c(C(=O)O)nn12	APOBEC3A inh 42.2 (no result: UBC9 SUMO inh, M18AAP inhibitor) | A3A conf 40.1 | UDG ctr A3A inactive
NC(=S)N/N=C/c1cccc(/C=N/NC(N)=S)c1	none
CCN(C(=O)Cn1c([N+](=O)[O-])cnc1C)c1ccccc1	none
COc1ccc2c(c1)N(C)/C(=C/c1cccc[n+]1C)S2	APOBEC3A inh 57 | A3A conf 88 | UDG ctr A3A inactive
CCN(CC(=O)Nc1ccc2c(c1)OCCO2)S(=O)(=O)c1ccccc1	none
CCCOc1ccc(-c2c(C(=O)N/N=C/c3ccc(C)cc3)nnn2-c2nonc2N)cc1	none
CN(C)C(CNC(=O)CN1C(=O)NC2(CCCC2)C1=O)c1ccccc1 (stereo unspecified)	none (no result: UBC9 SUMO inh, M18AAP inhibitor)
CCC(=O)Nc1nc2ccccc2n1Cc1ccc(Cl)cc1	none
O=Cc1cn(-c2ccccc2)nc1-c1cc2c(ccc3ccccc32)oc1=O	APOBEC3A inh 77.1 | A3A conf inactive | UDG ctr A3A inactive
Cc1ccc(-c2nnc3ccc(SC(C)C(=O)O)nn23)cc1 (stereo unspecified)	none
COc1cc(NC2c3ncccc3C(=O)N2Cc2ccco2)cc(OC)c1 (stereo unspecified)	none
CNC(=O)CN(CCc1ccccc1)S(=O)(=O)c1ccc(OC)cc1	APOBEC3A inh 45.0 | A3A conf inactive
CSc1cccc(NC(=O)CN(C2CCCCC2)S(C)(=O)=O)c1	APOBEC3A inh 64.9 | A3A conf inactive | UDG ctr A3A inactive
CCOc1ccccc1OCC(=O)Nc1cc(S(=O)(=O)N2CCCCC2)ccc1N1CCN(CC)CC1	APOBEC3A inh 60 (no result: UBC9 SUMO inh, M18AAP inhibitor) | A3A conf 55 | UDG ctr A3A inactive
COC(=O)NC(=S)Nc1ccc(Oc2ccc(Cl)cc2)c(Cl)c1	none
Cn1c(N=Nc2ccc(N3CCOCC3)cc2)[n+](C)c2ccccc21	none (no result: APOBEC3A inh, APOBEC3G inh)
C#CCNC(=O)/C=C/c1ccc(OC)cc1	none
COCCN1C(=NCCCOC(C)C)N[C@@H](c2ccccc2)C(C(=O)OC)=C1C	APOBEC3A inh 62.4 | A3A conf 67.0 | UDG ctr A3A inactive
CSC1=NSC2=NC(=O)/C(=C/c3coc4ccc(O)cc4c3=O)C(=N)N12	APOBEC3A inh 45 | A3A conf 36 | UDG ctr A3A inactive
O=S(=O)(NCCc1cccs1)c1ccc(Br)cc1	none
CCOC(=O)c1cc(C(=O)OCC)c(=O)[nH]c1C	none
Cc1cccc(CS(=O)(=O)Cc2ccc(C(=O)O)o2)c1	none
COc1cc(/C=N/n2c(-c3cc(C)[nH]n3)n[nH]c2=S)cc(OC)c1O	none
CCN(CC(=O)NCC(=O)Nc1ccc(Br)cc1C)Cc1ccccc1	APOBEC3A inh 40 (no result: UBC9 SUMO inh, M18AAP inhibitor) | A3A conf inactive | UDG ctr A3A inactive
CC(C)NC[C@H](O)c1ccc(O)c(O)c1	none (no result: UBC9 SUMO inh, M18AAP inhibitor)
CCOc1ccc(OC(=O)c2cccc(S(=O)(=O)N3CCN(C)CC3)c2)cc1	APOBEC3A inh 60 (no result: UBC9 SUMO inh, M18AAP inhibitor) | A3A conf inactive
CCc1ccc(N2C(=O)C3ON(c4ccccc4)C(c4ccco4)C3C2=O)cc1 (stereo unspecified)	none
CN1CCN(c2ccc(S(=O)(=O)N3CCCCC3)cc2NC(=O)Cc2c(F)cccc2Cl)CC1	APOBEC3A inh 46 (no result: UBC9 SUMO inh, M18AAP inhibitor) | A3A conf 36 | UDG ctr A3A inactive
COc1nc(Cc2ccc(Cl)cc2)nc2ccccc12	none
CC(C)C(CO)N1CCN(Cc2ccccc2)CCC1=O (stereo unspecified)	APOBEC3A inh 61.4 (no result: M18AAP inhibitor) | A3A conf 51.3 | UDG ctr A3A inactive
CCOC(=O)c1c(NC(=O)OC)sc2c1CCC2	APOBEC3A inh 54 | A3A conf inactive | UDG ctr A3A inactive
O=C(Nc1scc(-c2ccccc2)c1C(=O)O)c1ccccc1Cl	none
C=CCn1c(SCc2nc3ccccc3nc2C)nnc1-c1ccoc1C	APOBEC3A inh 45 | A3A conf inactive | UDG ctr A3A inactive
Cc1cc(=O)oc2c1c(C)nn2-c1nn[nH]n1	APOBEC3A inh 58.8 | A3A conf 72.2 | UDG ctr A3A inactive
COc1ccccc1Nc1nc(NCCCN(C)C)nc(N)c1[N+](=O)[O-]	none
CCOc1ccc(NS(=O)(=O)c2ccc(N)cc2)cc1	none
C[C@H](NC(=O)c1ccccc1Cl)C(=O)NCc1cccs1	APOBEC3A inh 59 | A3A conf inactive
CC1CC(C)(C)OC(C[N+]2(C)CCCCC2)O1 (stereo unspecified)	APOBEC3A inh 48.8 | A3A conf 76.5 | UDG ctr A3A inactive
CCC(C)N(C(=O)COC(=O)c1cn(CC)c2nc(C)ccc2c1=O)C1CCS(=O)(=O)C1 (stereo unspecified)	none (no result: M18AAP inhibitor)
CC(C)C(C)NC(=O)COC(=O)C1CCN(S(=O)(=O)c2ccc3c(c2)OCCO3)CC1 (stereo unspecified)	none (no result: UBC9 SUMO inh, M18AAP inhibitor)
CC1CCCC(NC(=O)NC(=O)COC(=O)c2ccc(O)cc2O)C1C (stereo unspecified)	APOBEC3A inh 84.6 (no result: UBC9 SUMO inh, M18AAP inhibitor) | A3A conf 32.6 | UDG ctr A3A inactive
Cc1[nH]c(=O)c(C#N)c(C)c1CCC(=O)Nc1cc(S(C)(=O)=O)ccc1Cl	APOBEC3A inh 73.4 | A3A conf 42.1 | UDG ctr A3A inactive

Screening results from PubChem BioAssay.
